Measured values published in ChEMBL document CHEMBL1123363, “(5-Amino-1,3-dimethyl-1H-pyrazol-4-yl)(2-fluorophenyl)methanones . A series of novel potential antipsychotic agents” (J Med Chem, 1986).

Columns and labels:
[1] = target: T1, Adrenergic receptor alpha-2 (Rattus norvegicus, UniProt P22086+P19328+P22909); test: Binding affinity against alpha-2 adrenergic receptor in rat brain using [3H]- clonidine
T1 sequence (P22086 whole entry): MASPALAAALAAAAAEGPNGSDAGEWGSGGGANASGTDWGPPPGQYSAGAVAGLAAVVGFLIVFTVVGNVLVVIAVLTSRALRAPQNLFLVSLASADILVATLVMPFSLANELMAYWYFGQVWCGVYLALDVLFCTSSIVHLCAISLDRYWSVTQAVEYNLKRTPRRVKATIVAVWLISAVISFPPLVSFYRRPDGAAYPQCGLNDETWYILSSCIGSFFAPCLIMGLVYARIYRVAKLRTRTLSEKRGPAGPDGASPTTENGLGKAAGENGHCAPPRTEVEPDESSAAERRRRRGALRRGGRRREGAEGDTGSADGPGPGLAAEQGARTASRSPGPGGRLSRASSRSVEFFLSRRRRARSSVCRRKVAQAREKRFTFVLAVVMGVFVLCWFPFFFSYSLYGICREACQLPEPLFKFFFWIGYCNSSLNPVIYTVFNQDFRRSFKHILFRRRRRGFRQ
T1 sequence (P19328 whole entry): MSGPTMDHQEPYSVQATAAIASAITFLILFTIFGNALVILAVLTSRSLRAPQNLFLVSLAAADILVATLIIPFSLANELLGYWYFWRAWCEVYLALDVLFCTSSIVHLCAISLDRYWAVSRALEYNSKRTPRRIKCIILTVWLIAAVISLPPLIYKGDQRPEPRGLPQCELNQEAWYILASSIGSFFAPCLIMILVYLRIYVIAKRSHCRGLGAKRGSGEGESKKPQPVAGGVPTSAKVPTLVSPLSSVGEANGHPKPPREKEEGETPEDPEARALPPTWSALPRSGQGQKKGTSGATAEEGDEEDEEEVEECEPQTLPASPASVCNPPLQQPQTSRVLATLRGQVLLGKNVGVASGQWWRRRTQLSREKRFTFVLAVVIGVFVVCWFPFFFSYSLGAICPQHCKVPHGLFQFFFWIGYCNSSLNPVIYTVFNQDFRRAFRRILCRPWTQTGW
T1 sequence (P22909 whole entry): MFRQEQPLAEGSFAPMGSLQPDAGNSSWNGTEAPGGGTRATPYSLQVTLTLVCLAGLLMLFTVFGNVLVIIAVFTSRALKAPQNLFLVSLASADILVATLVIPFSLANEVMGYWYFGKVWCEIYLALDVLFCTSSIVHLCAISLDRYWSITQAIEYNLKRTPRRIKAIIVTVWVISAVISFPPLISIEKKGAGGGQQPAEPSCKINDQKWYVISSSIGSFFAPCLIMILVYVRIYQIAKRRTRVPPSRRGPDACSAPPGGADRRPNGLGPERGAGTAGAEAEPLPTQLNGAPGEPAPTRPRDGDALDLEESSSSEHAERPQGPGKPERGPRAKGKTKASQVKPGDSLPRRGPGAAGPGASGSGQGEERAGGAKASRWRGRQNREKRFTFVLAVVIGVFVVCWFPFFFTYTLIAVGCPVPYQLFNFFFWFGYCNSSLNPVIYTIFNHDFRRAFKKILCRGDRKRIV

[2] = Displacement of [3H]flunitrazepam from rat brain GABA-A benzodiazepine receptor
[3] = Extrapyramidal side effect test in cebus monkey; type: functional; details: read-out: MED
Summary of the method: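 Groups of three to six were then dosed by gavage and observed hourly for 6–8 h for dystonia or dyskinesia. Any unequivocal sign counted as a positive response. Minimal effective dose was determined in at least three animals.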

Dopamine receptor = test: Binding affinity for dopamine receptor in rat striatal membrane using [3H]haloperidol as radioligand; type: cell membranes, Striatum
Summary of the method: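 Nonspecific binding defined with (+)-butaclamol at 0.1 μM final. IC50 fitted by nonlinear curve fit from four or five concentrations in triplicate.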

[4] = target: GABA-A receptor; anion channel; test: Displacement of [3H]GABA from rat brain Gamma-aminobutyric acid receptor
Summary of the method: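 GABA binding in membranes of rat whole brain minus cerebellum and brain stem (male Long-Evans, 150–250 g), using [3H]-GABA at 25 nM final. GABA at 1 mM final was the reference. IC50 from four or five concentrations by nonlinear curve fitting.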

Mus musculus [5] = test: Inhibition of apomorphine-induced climbing in mice after intraperitoneal administration; type: functional; details: ip
Summary of the method: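 Male Swiss–Webster mice (25–35 g), ten per dose, were acclimated 30 min in cylindrical cages and then dosed ip. One hour later they received apomorphine 3 mg/kg sc. Climbing was scored in 30-s tests every 5 min for 30 min, starting 15 min after apomorphine. ED50 from at least three doses by nonlinear regression.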

Mus musculus [6] = species: Mus musculus; test: Ability to inhibit locomotor activity using ataxia test.; type: functional; details: read-out: MED
Summary of the method: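 Male Swiss–Webster mice (20–30 g, unfasted), nine per dose in groups of three, dosed ip in 0.2% methocel (dose as parent compound) 1 h before testing. Ataxia was scored first on an inverted screen over 60 s as % of mice falling. […] ED50 from at least three doses.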

Rattus norvegicus [7] = test: Compound was tested for serum prolactin assay method in rats at 100 mg/kg dose after peroral administration; type: functional; details: route oral
Summary of the method: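 Seven-week-old male Sprague–Dawley rats, five per group, were dosed orally and killed by decapitation 1 h later. Serum prolactin from trunk blood was measured by radioimmunoassay with [125I]-PRL and expressed as % of control (mean ± SEM).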

Rattus norvegicus [8] = species: Rattus norvegicus; test: Compound was tested for adenylate cyclase activity in rat corpus striatum; type: functional
Summary of the method: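 Rat corpus striatum homogenates from male Long–Evans rats (200–300 g) were incubated with dopamine held at 20 μM while test compound concentration was varied. Cyclic AMP formed was measured by radioimmunoassay, with assays run in triplicate.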

[9] = Inhibition of sidman avoidance in squirrel monkeys after peroral administration; type: functional; details: po
Summary of the method: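 Mature squirrel monkeys, trained on a modified Sidman avoidance lever schedule, were dosed orally and tested in 6-h sessions. Inhibition was expressed as % of each animal's own nondrug responding. At least three doses were given to four animals, with sessions at least 1 week apart. ED50 from nonlinear regression.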

Rattus norvegicus [10] = test: Compound was tested for its affect on the accumulation of the dopamine metabolite homovanillic acid (HAV) in the rat striatum at 25 mg/kg dose after peroral administration; type: functional; details: route oral
Summary of the method: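 Male Long–Evans rats were dosed orally and decapitated 2 h later. Striatal HVA was isolated on Sephadex G-10 and measured spectrofluorometrically, expressed as % control ± SEM.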

Adenosine receptor A1 = target: T2, Adenosine receptor A1 (Rattus norvegicus, UniProt P25099); test: Binding affinity towards adenosine A1 receptor using [3H]- CHA
T2 sequence (P25099 whole entry): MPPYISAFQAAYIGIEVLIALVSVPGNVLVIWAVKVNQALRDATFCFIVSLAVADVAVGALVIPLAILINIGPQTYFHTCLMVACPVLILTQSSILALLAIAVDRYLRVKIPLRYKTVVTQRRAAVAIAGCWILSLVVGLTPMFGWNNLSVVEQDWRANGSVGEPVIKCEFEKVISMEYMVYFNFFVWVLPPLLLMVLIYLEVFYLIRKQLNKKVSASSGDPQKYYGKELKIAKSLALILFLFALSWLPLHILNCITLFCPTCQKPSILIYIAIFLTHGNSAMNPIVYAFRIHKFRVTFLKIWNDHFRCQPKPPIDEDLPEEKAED
Summary of the method: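 Adenosine A1 binding in membranes of rat whole brain minus brain stem and cerebellum (male Long-Evans, 150–250 g), using [3H]-CHA at 1.0 nM final. Theophylline at 1 mM final was the reference. IC50 from four or five concentrations by nonlinear fit.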

Row | IC50 [1] | IC50 [2] | IC50 (Dopamine receptor) | IC50 [4] | IC50 (Rattus norvegicus [8]) | IC50 (Adenosine receptor A1) | Structure (SMILES) | minimal effective dose [3] | ED50 (Mus musculus [5]) | minimal effective dose (Mus musculus [6]) | Control (Rattus norvegicus [7]) | ED50 [9] | Control (Rattus norvegicus [10])
1 | > 10 µM | > 10 µM | > 10 µM | > 10 µM | > 10 µM | – | Cc1nn(C)c(NC(=O)CNCCCN2CCCCC2C)c1C(=O)c1ccccc1F (stereo unspecified) | > 200 mg/kg | > 100 mg/kg | 30 mg/kg | 51% | 12.7 mg/kg | 95.8%
2 | > 10 µM | > 10 µM | > 10 µM | > 10 µM | – | > 10 µM | Cc1nn(C)c(N)c1C(=O)c1ccccc1F | – | – | < 10 mg/kg | – | – | –
3 | – | > 10 µM | – | – | > 10 µM | > 10 µM | CCN(CC)CC(=O)Nc1c(C(=O)c2ccccc2F)c(C)nn1C | > 100 mg/kg | > 100 mg/kg | 30 mg/kg | 21.8% | 15.6 mg/kg | 114.9%
